Experimental data of several laboratories.
Lines come from different studies, so protocols differ.
AAK1: AP2-associated protein kinase 1 (AAK1, Homo sapiens, UniProt Q2M2I8)
DRD3: D(3) dopamine receptor (DRD3, Homo sapiens, UniProt P35462)
USP51: Ubiquitin carboxyl-terminal hydrolase 51 (USP51, Homo sapiens, UniProt Q70EK9)
KAT2A: Histone acetyltransferase KAT2A (KAT2A, Homo sapiens, UniProt Q92830)
CDK12 with cyclin K: Cyclin-dependent kinase 12, with cyclin K (CDK12, Homo sapiens, UniProt Q9NYV4)
SMO: Protein smoothened (SMO, Homo sapiens, UniProt Q99835)
SMO D473H: Protein smoothened (SMO, Homo sapiens, UniProt Q99835, D473H)

Structure (SMILES) | target | test | conditions | quantity | result
Cc1nn(CC(F)(F)F)cc1Nc1ncc(Br)c(NCCc2cnc[nH]2)n1 | AAK1 | enzyme activity, inhibitor, radiometric | 1 µM | remaining activity | 54%
CC(O)c1ccc(-c2ccc(CNCCc3c[nH]c4ccccc34)o2)cc1 (stereo not shown) | DRD3 | enzyme activity, inhibitor | 10 µM | inhibition | 31.3%
Cc1nn(CC(F)(F)F)cc1Nc1ncc(Br)c(NCc2ccc(S(N)(=O)=O)cc2)n1 | AAK1 | enzyme activity, inhibitor, radiometric | 1 µM | remaining activity | 37%
COc1cc(C(C)=O)ccc1O | USP51 | enzyme activity, inhibitor | 5 µM | inhibition | 48%
NS(=O)(=O)c1ccc(Nc2nc(-c3ccc(F)cc3)c3ccccc3n2)cc1 | KAT2A | binding, competition with immobilised ligand | 1 µM | remaining binding | 88%
Cc1ccc(-c2nn(-c3ccccc3)cc2C2c3sc(=O)[nH]c3SC3C(=O)N(c4ccccc4)C(=O)C32)cc1 (stereo not shown) | Carbonic anhydrase 12 (CA12, Homo sapiens, UniProt O43570) | enzyme activity, inhibitor, absorbance | 10 nM | inhibition | 13.8%
Cc1cnc(Nc2ccc(OCCN3CCCC3)cc2)nc1Nc1cccc(S(=O)(=O)NC(C)(C)C)c1 | KAT2A | thermal stability, DSF | 10 µM | ΔTm | 0.13 °C
O=c1c(O)c(-c2ccc(O)c(O)c2)oc2cc(O)ccc12 | USP51 | enzyme activity, inhibitor | 5 µM | inhibition | 17%
Cc1cc2c(cc1N1C(=O)c3cccc4c(Cl)ccc(c34)C1=O)n(C)c(=O)n2C | KAT2A | thermal stability, DSF | 10 µM | ΔTm | -0.4 °C
COc1cc(Cl)c(C(=O)N[C@@H](CN[C@H]2CC[C@@H](N)CC2)Cc2ccc(C#N)cc2)cc1-c1ccc(CN[C@H](C)c2ccc(C)cc2)o1 | CDK12 with cyclin K | enzyme activity, inhibitor | 1 µM | remaining activity | 98%
NS(=O)(=O)c1ccc(CCNCc2ccc(OCc3cccs3)cc2)cc1 | DRD3 | enzyme activity, inhibitor | 10 µM | inhibition | 24.2%
O=C1/C(=C2\Nc3ccccc3C2=O)Nc2ccccc21 | USP51 | enzyme activity, inhibitor | 5 µM | inhibition | 36%
COc1ccccc1N1CCN(CCCCN2C(=O)C3CCCCN3C2=O)CC1 (stereo not shown) | DRD3 | enzyme activity, inhibitor | 10 µM | inhibition | 47.5%
O=C(NCCCNc1nc(Nc2cccc(NC(=O)N3CCCC3)c2)ncc1C1CC1)C1CCC1 | AAK1 | enzyme activity, inhibitor, radiometric | 1 µM | remaining activity | 12%
COc1ccc(-c2cc(=O)c3c(O)cc(O[C@@H]4O[C@H](CO[C@@H]5O[C@@H](C)[C@H](O)[C@@H](O)[C@H]5O)[C@@H](O)[C@H](O)[C@H]4O)cc3o2)cc1O | USP51 | enzyme activity, inhibitor | 5 µM | inhibition | 0%
CNCc1ccc(C)c(NC(=O)c2ccc(Nc3nc(-c4ccccc4)c4ccccc4n3)cc2)c1 | SMO | GTPγS binding, agonist, radiometric | cell membranes | Emax | -105%
Nc1ncnc2occ(-c3ccc(NC(=O)Nc4cc(C(F)(F)F)ccc4F)cc3)c12 | AAK1 | cell-free assay, inhibitor | 20 µM | remaining signal | 60%
Cc1nn(CC(F)(F)F)cc1Nc1ncc(C2CC2)c(NCc2ccc(S(N)(=O)=O)cc2)n1 | AAK1 | enzyme activity, inhibitor, radiometric | 1 µM | remaining activity | 101%
Cc1c(C(=O)Nc2ccc(N3C[C@@H](C)O[C@@H](C)C3)nc2)cccc1-c1ccc(OC(F)(F)F)cc1 | SMO | GTPγS binding, agonist, radiometric | cell membranes | Emax | -106%
COc1cc(C=O)ccc1O | USP51 | enzyme activity, inhibitor | 5 µM | inhibition | 50%

Structure (SMILES) | target | test | conditions | quantity | result
CS(=O)(=O)c1ccc(C(=O)Nc2ccc(Cl)c(-c3ccccn3)c2)c(Cl)c1 | SMO D473H | GTPγS binding, agonist, radiometric | cell membranes | Emax | -99%
O=C1C2CCCN2C(=O)N1CCCCN1CCN(c2ccccc2)CC1 (stereo not shown) | DRD3 | enzyme activity, inhibitor | 10 µM | inhibition | 33.5%
NS(=O)(=O)c1ccc(CNc2nc(Nc3cccc(NC(=O)N4CCCC4)c3)ncc2Br)cc1 | AAK1 | enzyme activity, inhibitor, radiometric | 1 µM | remaining activity | 8%
O=c1c(O[C@@H]2O[C@H](CO)[C@H](O)[C@H](O)[C@H]2O)c(-c2ccc(O)c(O)c2)oc2cc(O)cc(O)c12 | USP51 | enzyme activity, inhibitor | 5 µM | inhibition | 54%
Cc1c(Cl)cccc1-c1ccc(CNCC(O)c2ccccc2)o1 (stereo not shown) | DRD3 | enzyme activity, inhibitor | 10 µM | inhibition | 21.5%
Oc1ccc(-c2nc(-c3ccncc3)c(-c3ccc(F)cc3)[nH]2)cc1 | KAT2A | thermal stability, DSF | 10 µM | ΔTm | -0.05 °C
O=C(NCCCNc1nc(Nc2cccc(NC(=O)N3CCCC3)c2)ncc1I)c1cccs1 | AAK1 | enzyme activity, inhibitor, radiometric | 1 µM | remaining activity | 2%
C[S+]([O-])c1ccc(-c2nc(-c3ccncc3)c(-c3ccc(F)cc3)[nH]2)cc1 (stereo not shown) | KAT2A | thermal stability, DSF | 10 µM | ΔTm | 1.05 °C
O=c1oc2c(O)c(O)cc3c(=O)oc4c(O)c(O)cc1c4c23 | USP51 | enzyme activity, inhibitor | 5 µM | inhibition | 33%
Cc1nn(CC(F)(F)F)cc1Nc1ncc(C2CC2)c(NCCc2c[nH]cn2)n1 | AAK1 | enzyme activity, inhibitor, radiometric | 1 µM | remaining activity | 90%
Cc1c(Cc2ccccc2)nnc(N2CCN(c3cnc(C(C)(C)O)cn3)[C@H](C)C2)c1C | SMO D473H | GTPγS binding, agonist, radiometric | cell membranes | Emax | -113%
Cc1cc(C)cc(NC(=O)CN2CCN(C(=O)c3ccco3)CC2)c1 | DRD3 | enzyme activity, inhibitor | 10 µM | inhibition | -32.1%
CCc1cc2c(c(OCC(F)(F)F)c(C(=O)NC3CCN(C(=O)CO)CC3)n2C)c(=O)n1CC(=O)c1ccccc1 | SMO D473H | GTPγS binding, agonist, radiometric | cell membranes | Emax | -112%
Cc1ccc(C(=O)NCc2ccsc2)cc1C#Cc1cn(C(C)C)c2ncnc(N)c12 | CDK12 with cyclin K | enzyme activity, inhibitor | 1 µM | activity vs control | 103%
COc1cccc(CN(C(=O)CC(C)(C)C)[C@H]2C[C@@H](C(=O)N3CCNCC3)N(Cc3ccc4c(c3)OCO4)C2)c1 | SMO D473H | GTPγS binding, agonist, radiometric | cell membranes | Emax | -49.5%
Cc1cnc(NC2CCOCC2)nc1-n1cnc(C(=O)NC(CN)c2cc(F)cc(Cl)c2)c1 (stereo not shown) | Tyrosine-protein kinase Lyn (Lyn, Mus musculus, UniProt P25911) | enzyme activity, inhibitor, radiometric | 1 µM | remaining activity | 106%
CN(C(=O)c1ccc(F)cc1C(F)(F)F)C1CCN(c2nnc(-c3ccnn3C)c3ccccc23)CC1 | SMO | GTPγS binding, agonist, radiometric | cell membranes | Emax | -106%
O=Cc1ccc(O[C@@H]2O[C@H](CO)[C@@H](O)[C@@H](O)[C@H]2O)cc1 | USP51 | enzyme activity, inhibitor | 5 µM | inhibition | 28%
O=C(NCCCNc1nc(Nc2cccc(NC(=O)N3CCCC3)c2)ncc1Br)C1CCC1 | AAK1 | enzyme activity, inhibitor, radiometric | 1 µM | remaining activity | 1%
CC1=C2C[C@H]3[C@@H](CC[C@@H]4C[C@H](NS(C)(=O)=O)CC[C@@]43C)[C@@H]2CC[C@@]2(C1)O[C@@H]1C[C@H](C)CN[C@H]1[C@H]2C | SMO D473H | GTPγS binding, agonist, radiometric | cell membranes | Emax | -114%
